Eight compounds from ChEMBL document CHEMBL1155793, “Phenyl phosphotriester derivatives of AZT: variations upon the SATE moiety” (Bioorg Med Chem, 2008) can be followed below.

The nature of series [1]: Chemical stability in water at pH 6.8. Type of series: physicochemical. The essentials:
(§1)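 Compound at an initial 50 µM was incubated in water (pH 6.8) or RPMI 1640 (pH 7.5). Samples were analysed by on-line ISRP-cleaning HPLC: TEAA 20 mM pH 6.9 wash, then 0–80% acetonitrile gradient, UV 267 nm. Products were identified by HPLC/MS or co-injection. Half-lives came from pseudo-first-order mono- or polyexponential fits of peak areas. Mean of two experiments.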

A short description of series [2]: Stability in human CEM-SS cell extracts. In kind it is ADME, cell-based. The essentials:
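CEM-SS cell extracts were incubated with compound at an initial 50 µM. Samples were analysed by on-line ISRP-cleaning HPLC (0–80% acetonitrile gradient in 20 mM TEAA pH 6.9, detection 267 nm), with metabolites identified by HPLC/MS or co-injection. Half-lives came from pseudo-first-order mono- or polyexponential regression. Mean of three experiments.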

A short description of series [3]: Cytotoxicity against human thymidine kinase-deficient CEM cells. In kind it is cell-based, CCRF-CEM.
A short description of series [4]: Lipophilicity, log P of the compound. Type of series: physicochemical. The settings on record: octanol/water. The essentials: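 Log P values were calculated with software, not measured experimentally.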
Series [5] has as its system Human immunodeficiency virus 1. The series can be described thus: Antiviral activity against HIV1 infected human thymidine kinase-deficient CEM cells. Type of series: functional, organism-based. The note with it: Human immunodeficiency virus 1, CCRF-CEM.
Series [6] can be described thus: Cytotoxicity against human MT4 cells. Type of series: cell-based.
Series [7] deals with Human immunodeficiency virus 1. The series can be described thus: Antiviral activity against HIV1 infected human MT4 cells. In kind it is functional, organism-based. The settings on record: Human immunodeficiency virus 1, MT4.
The nature of series [8]: Cytotoxicity against human CEM-SS cells. Type of series: cell-based.
Series [9] in a line: Chemical stability in RPMI1640 medium at pH 7.5. In kind it is physicochemical. The essentials: as §1
Series [10] concerns Human immunodeficiency virus 1. The series can be described thus: Antiviral activity against HIV1 infected human CEM-SS cells. In kind it is functional, organism-based. The note with it: Human immunodeficiency virus 1, CEM-SS.
Series [11] in a line: Stability in human CEM-SS cell culture medium. In kind it is ADME, cell-based. The essentials: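 Compound at an initial 50 µM was incubated in culture medium of 90% RPMI 1640 plus 10% fetal calf serum, heat-inactivated 30 min at 56 °C. Analysis was by on-line ISRP-cleaning HPLC (0–80% acetonitrile in 20 mM TEAA pH 6.9, 267 nm) with HPLC/MS or co-injection identification. Half-lives came from pseudo-first-order exponential fits. Mean of three experiments.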

Series [12] is described as follows: Aqueous solubility of the compound. Type of series: physicochemical.

In brackets after ≈: the same amount, converted by molar mass. Where only a bound is given, the exact number is not on record here.

Consider `Cc1cn([C@H]2C[C@H](N=[N+]=[N-])[C@@H](COP(=O)(OCCSC(=O)[C@@H](N)C(C)C)Oc3ccccc3)O2)c(=O)[nH]c1=O` (stereo partly specified), for which the half-life (as a rule, the time in which the quantity being followed falls by half) in series [1] is 1820 h; in [2], less than 0.0167 h; in series [9], less than 0.0167 h; in series [11], less than 0.0167 h. In addition, the CC50 in series [3], in [6] and in [8] was more than 120 µM in each case. Also, in series [4] (read-out: logP), the log partition coefficient (logP) (in general, a log measure of how a compound divides between an organic and an aqueous phase) was found to be 2. For the same compound, the EC50 (as a rule, the concentration needed to bring the measured effect to its halfway point) in series [5] came out at 81 µM; in [7], 0.004 µM; in series [10], 0.001 µM.
Take `Cc1cn([C@H]2C[C@H](N=[N+]=[N-])[C@@H](COP(=O)(OCCSC(=O)C(C)(C)CO)Oc3ccccc3)O2)c(=O)[nH]c1=O` (stereo partly specified): the half-life was 14.8 h in series [2] and 331 h in series [11]. The CC50 in [3], in series [6] and in series [8] was more than 130 µM in each case. In addition, the solubility (commonly the concentration that dissolves in the medium under given conditions) in series [12] came out at 6640 µg/mL (≈ 11.4 mM). Also, the lipophilicity (logP) in series [4] (read-out: logP) stood at 2. Moreover, the 50% effective concentration (EC50) amounted to 3.9 µM in series [5], 0.03 µM in series [7] and 0.006 µM in [10].
On to `Cc1cn([C@H]2C[C@H](N=[N+]=[N-])[C@@H](COP(=O)(OCCSC(=O)C(C)(CO)CO)Oc3ccccc3)O2)c(=O)[nH]c1=O` (stereo partly specified), for which the half-life in series [2] was 178 h; in [11], 211 h. For the same compound, the CC50 in series [3], in [6] and in [8] was more than 150 µM each time. In [12], this compound registered a solubility of 60600 µg/mL (≈ 101 mM). Further, the logP in [4] (read-out: logP) was 2. Moreover, the EC50 in series [5] is more than 100 µM; in series [7] it was 0.074 µM; in series [10], 0.012 µM.
As for `Cc1cn([C@H]2C[C@H](N=[N+]=[N-])[C@@H](COP(=O)(OCCSC(=O)C(C)(C)C)Oc3ccccc3)O2)c(=O)[nH]c1=O` (stereo partly specified), the half-life in series [2] is 1.5 h; in [11] it was 607 h. Moreover, the CC50 in [3], in [6] and in [8] was more than 10 µM each time. In addition, the concentration in solution in series [12] (solubility) came to 57 µg/mL (≈ 0.1 mM). This compound also displayed a logP in [4] of 2. Besides, the EC50 is 0.45 µM in series [5], 0.81 µM in [7] and 0.015 µM in series [10].
Take `Cc1cn([C@H]2C[C@H](N=[N+]=[N-])[C@@H](COP(=O)(OCCSC(=O)C(C)(C)NC(=O)OC(C)(C)C)Oc3ccccc3)O2)c(=O)[nH]c1=O` (stereo partly specified): the half-life in series [1] was more than 480 h; in [2] it was 40.8 h; in series [9], more than 288 h; in series [11], 338 h.
The corresponding values for `Cc1cn([C@H]2C[C@H](N=[N+]=[N-])[C@@H](COP(=O)(OCCSC(=O)[C@@H](NC(=O)OC(C)(C)C)C(C)C)Oc3ccccc3)O2)c(=O)[nH]c1=O` (stereo partly specified) are more than 960 h, 106 h, more than 216 h and 197 h.
On to `Cc1cn([C@H]2C[C@H](N=[N+]=[N-])[C@@H](COP(=O)(OCCSC(=O)C(C)(C)N)Oc3ccccc3)O2)c(=O)[nH]c1=O` (stereo partly specified), for which the half-life in series [1] is more than 144 h; in series [2], 0.133 h; in [9], 0.1 h; in series [11], less than 0.0167 h. Besides, the 50% cytotoxic concentration (CC50) in series [3], in series [6] and in series [8] was more than 120 µM throughout. Moreover, the lipophilicity (logP) in series [4] (read-out: logP) amounted to 2. Moreover, the EC50 in series [5] worked out at 90 µM; in series [7] it was 0.054 µM; in series [10], 0.009 µM.
Consider `Cc1cn([C@H]2C[C@H](N=[N+]=[N-])[C@@H](CO)O2)c(=O)[nH]c1=O` [ZIDOVUDINE], for which the CC50 in series [3], in series [6] and in series [8] was more than 100 µM in each case. Moreover, the EC50 in series [5] is more than 100 µM; in series [7], 0.015 µM; in series [10] it was 0.003 µM.
